This is an account of results in ChEMBL document CHEMBL1759832, “Discovery of torezolid as a novel 5-hydroxymethyl-oxazolidinone antibacterial agent” (Eur J Med Chem, 2011).

Structures are written as SMILES. Values after ≈ are worked out from the molar mass of the structure shown.

Series [1] concerns Staphylococcus aureus. Nature of the series: Antibacterial activity against methicillin-susceptible Staphylococcus aureus Smith infected po dosed ICR mouse assessed as protection against mouse mortality administered 1 hr after infection measured up to 7 days. The format is functional. An outline of the steps:
(§1)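 Male outbred ICR mice (4-week-old, 18-20 g) infected intraperitoneally with S. aureus Smith, 2.9 × 10⁷ CFU/mouse in 5% mucin. Compounds given orally or intravenously 1 h after infection, eight mice per group. Mortality followed for 7 days. ED50 taken as the dose protecting 50% of infected mice from death.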

Another series concerns Enterococcus. Nature of the series: Antibacterial activity against vancomycin-resistant Enterococcus by agar dilution method. The series is classed as functional. An outline of the steps: (§2)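 MIC by CLSI agar dilution on Mueller-Hinton agar for S. aureus (MSSA, MRSA) and Enterococcus faecium (VRE).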
A general note: In agar dilution, organisms are placed on agar that contains the substance at set levels.

A further series relates to Haemophilus influenzae. The series can be described thus: Antibacterial activity against Haemophilus influenzae by agar dilution method. The format is functional. A digest of the protocol:
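CLSI agar dilution; Haemophilus test medium used for H. influenzae; read-out MIC.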

The subject of series [2] is Staphylococcus aureus. The series can be described thus: Antibacterial activity against methicillin-susceptible Staphylococcus aureus by agar dilution method. The format is functional. An outline of the steps:
as §2

Series [3] has as its system Staphylococcus aureus. The series can be described thus: Antibacterial activity against methicillin-resistant Staphylococcus aureus by agar dilution method. The format is functional. A digest of the protocol:
as §2

Series [4] is described as follows: Chemical stability of compound in distilled water assessed as compound remaining at 100 ug/ml after 8 hrs. The series is classed as physicochemical.
Series [5] in a line: Chemical stability of compound in distilled water assessed as compound remaining at pH 5 at 100 ug/ml after 8 hrs. The format is physicochemical. As to conditions: buffer, pH 5, 8 h.
Series [6] can be described thus: Chemical stability of compound in distilled water assessed as compound remaining at pH 7 at 100 ug/ml after 8 hrs. The format is physicochemical. As to conditions: buffer, pH 7, 8 h.
Series [7] can be described thus: Chemical stability of compound in distilled water assessed as compound remaining at pH 3 at 100 ug/ml after 8 hrs. The series is classed as physicochemical. The conditions noted are these: buffer, pH 3, 8 h.
Series [8] in a line: Aqueous solubility of compound in distilled water. The format is physicochemical. An outline of the steps:
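Water added stepwise with repeated vortexing until solution turned transparent; solubility = amount dissolved divided by total distilled water volume in the final clear solution; triplicate, averaged.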

The next series deals with Streptococcus pneumoniae. Nature of the series: Antibacterial activity against penicillin-resistant Streptococcus pneumoniae by agar dilution method. The series is classed as functional.
Series [9] concerns Staphylococcus aureus. Nature of the series: Antibacterial activity against methicillin-sensitive Staphylococcus aureus Smith infected po dosed ICR mouse assessed as protection against mouse mortality administered 1 hr after infection measured up to 7 days. The format is functional. A digest of the protocol: as §1
For series [10], the system named is Staphylococcus aureus. The series can be described thus: Antibacterial activity against methicillin-sensitive Staphylococcus aureus Smith infected iv dosed ICR mouse assessed as protection against mouse mortality administered 1 hr after infection measured up to 7 days. The series is classed as functional. A digest of the protocol: as §1
The subject of series [11] is Staphylococcus aureus. Nature of the series: Antibacterial activity against methicillin-resistant Staphylococcus aureus Smith infected po dosed ICR mouse assessed as protection against mouse mortality administered 1 hr after infection measured up to 7 days. The format is functional. An outline of the steps:
as §1

In series [12] the test system is Staphylococcus aureus. The series can be described thus: Antibacterial activity against methicillin-resistant Staphylococcus aureus Smith infected iv dosed ICR mouse assessed as protection against mouse mortality administered 1 hr after infection measured up to 7 days. The format is functional. An outline of the steps:
as §1

Series [13] can be described thus: Half life in ICR mouse at 10 mg/kg, iv by LC/MS/MS analysis. The format is ADME, organism-based. Details: dose 10 mg/kg, route intravenous. The conditions noted are these: in vivo. An outline of the steps: (§3)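 Single 10 mg/kg dose given orally by feeding tube or iv via tail vein to male ICR mice (4-week-old, 18-20 g). Plasma acidified with 1 N HCl, stored at -70 °C, analysed by LC/MS/MS. Parameters from mean plasma concentrations. For prodrug dosing, values are based on the active parent detected.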

A short description of series [14]: Tmax in ICR mouse at 10 mg/kg, po by LC/MS/MS analysis. The series is classed as ADME, organism-based. Also on record: dose 10 mg/kg, route oral. As to conditions: in vivo. An outline of the steps: as §3
Series [15] can be described thus: Cmax in ICR mouse at 10 mg/kg, po by LC/MS/MS analysis. The conditions noted are these: in vivo. Details: dose 10 mg/kg, route oral. The format is ADME, organism-based. A digest of the protocol:
as §3

Series [16] in a line: Half life in ICR mouse at 10 mg/kg, po by LC/MS/MS analysis. The format is ADME, organism-based. Also on record: dose 10 mg/kg, route oral. The conditions noted are these: in vivo. A digest of the protocol:
as §3

A short description of series [17]: Oral bioavailability in ICR mouse at 10 mg/kg by LC/MS/MS analysis. The format is ADME, organism-based. The conditions noted are these: in vivo. A digest of the protocol: as §3
The nature of series [18]: Volume of distribution at steady state in ICR mouse at 10 mg/kg, iv by LC/MS/MS analysis. The series is classed as ADME, organism-based. Details: dose 10 mg/kg, route intravenous. As to conditions: in vivo, read-out: Vdss. An outline of the steps:
as §3

The nature of series [19]: AUC in ICR mouse at 10 mg/kg, iv by LC/MS/MS analysis. The series is classed as ADME, organism-based. Details: dose 10 mg/kg, route intravenous. The conditions noted are these: plasma. An outline of the steps: as §3
Series [20] can be described thus: Clearance in ICR mouse at 10 mg/kg, iv by LC/MS/MS analysis. The format is ADME, organism-based. Also on record: dose 10 mg/kg, route intravenous. As to conditions: in vivo. An outline of the steps: as §3
Series [21] is described as follows: AUC in ICR mouse at 10 mg/kg, po by LC/MS/MS analysis. The series is classed as ADME, organism-based. Also on record: dose 10 mg/kg, route oral. The conditions noted are these: plasma. An outline of the steps: as §3

Consider `Cc1nnc(-c2ccc(-c3ccc(N4C[C@H](Cn5ccnn5)OC4=O)cc3F)cn2)o1`, for which the ED50 with Staphylococcus aureus [1] is > 30 mg/kg. Moreover, the MIC against Enterococcus is 0.125 µg/mL (≈ 0.297 µM); in the series with Haemophilus influenzae, 2 µg/mL (≈ 4.75 µM); in the series with Staphylococcus aureus [2] it was 0.25 µg/mL (≈ 0.593 µM); against Staphylococcus aureus [3], 0.25 µg/mL (≈ 0.593 µM).
Turning to `Cn1nnc(-c2ccc(-c3ccc(N4C[C@H](COC(=O)[C@@H]5CCCN5)OC4=O)cc3F)cn2)n1.O=C(O)C(F)(F)F`, the Stability in series [4] was found to be 76.4%; in series [5], 65.2%; in series [6] it was 0.2%; in [7], 81.9%. In addition, in series [8], the solubility is < 1.6 mg/mL.
The matching figures for `C[C@H](N)C(=O)OC[C@H]1CN(c2ccc(-c3ccc(-c4nnn(C)n4)nc3)c(F)c2)C(=O)O1.O=C(O)C(F)(F)F`: 90.7%, 87.8%, 6.3%, 97% and > 50 mg/mL.
On the same counts, the results for `C[C@H](N)C(=O)OC[C@H]1CN(c2ccc(-c3ccc(-c4nnn(C)n4)nc3)c(F)c2)C(=O)O1.Cl` are 92.3%, 88.1%, 7.5%, 98% and > 50 mg/mL.
As for `Cn1nnc(-c2ccc(-c3ccc(N4C[C@H](COC(=O)CCN)OC4=O)cc3F)cn2)n1.O=C(O)C(F)(F)F`, the Stability stood at 96.9% in [4], 99.5% in series [5], 94.9% in [6] and 99.6% in series [7]. Also, in [8], the solubility came to 2.6 mg/mL.
The matching figures for `Cl.Cn1nnc(-c2ccc(-c3ccc(N4C[C@H](COC(=O)CCN)OC4=O)cc3F)cn2)n1`: 99.9%, 94.9%, 50.5%, 99.9% and 20.4 mg/mL.
The matching figures for `Cn1nnc(-c2ccc(-c3ccc(N4C[C@H](COC(=O)CN)OC4=O)cc3F)cn2)n1.O=C(O)C(F)(F)F`: 79.5%, 92.7%, 8.1%, 86.6% and 28 mg/mL.
With `Cl.Cn1nnc(-c2ccc(-c3ccc(N4C[C@H](COC(=O)CN)OC4=O)cc3F)cn2)n1`, the Stability in series [4] worked out at 85.7%; in series [5] it was 93.3%; in series [6] it was 11.6%; in [7] it was 95.1%.
Turning to `CC(C)[C@H](N)C(=O)OC[C@H]1CN(c2ccc(-c3ccc(-c4nnn(C)n4)nc3)c(F)c2)C(=O)O1.O=C(O)C(F)(F)F`, the Stability in series [4] is 99.4%; in series [5] it was 97.3%; in series [6], 51.2%; in series [7], 99.9%. Besides, the concentration in solution in series [8] (solubility) was 4.7 mg/mL.
As to `CC(C)[C@H](N)C(=O)OC[C@H]1CN(c2ccc(-c3ccc(-c4nnn(C)n4)nc3)c(F)c2)C(=O)O1.Cl`, the Stability in series [4] was found to be 99.9%; in series [5] it was 97.7%; in series [6] it was 60.9%; in [7], 99.9%.
As for `CC(=O)NC[C@H]1CN(c2ccc(-c3ccc(-c4nnnn4C)nc3)c(F)c2)C(=O)O1`, the MIC came to 0.39 µg/mL (≈ 0.948 µM) against Streptococcus pneumoniae, 0.125 µg/mL (≈ 0.304 µM) with Enterococcus, 0.78 µg/mL (≈ 1.9 µM) with Staphylococcus aureus [2] and 0.78 µg/mL (≈ 1.9 µM) against Staphylococcus aureus [3].
`CN(C)CC1CN(c2ccc(-c3ccc(-c4nnn(C)n4)nc3)c(F)c2)C(=O)O1` (single isomer, unassigned): the MIC with Staphylococcus aureus [2] was 4 µg/mL (≈ 10.1 µM); in the series on Staphylococcus aureus [3], 8 µg/mL (≈ 20.1 µM).
Take `CC(=O)NC[C@H]1CN(c2ccc(N3CCOCC3)c(F)c2)C(=O)O1` [LINEZOLID]: the median effective dose (ED50) with Staphylococcus aureus [9] came out at 21.4 mg/kg; in the series with Staphylococcus aureus [10], 29.1 mg/kg; in the series with Staphylococcus aureus [1], 9.4 mg/kg; in the series on Staphylococcus aureus [11] it was 15.6 mg/kg; in the series on Staphylococcus aureus [12] it was 12.9 mg/kg. Also, the results for the MIC against Enterococcus and in the series on Haemophilus influenzae were 1 µg/mL (≈ 2.96 µM) and 8 µg/mL (≈ 23.7 µM), respectively.
With `Cn1nnc(-c2ccc(-c3ccc(N4C[C@H](CO)OC4=O)cc3F)cn2)n1` [TEDIZOLID], the half-life in series [13] was 3.49 h; in series [16] it was 3.12 h. Further, the Tmax in series [14] turned out to be 2 h. The same compound displayed a Cmax in series [15] of 4620 ng/mL. In series [17], this compound came in with a bioavailability of 48.5%. The ED50 in the series with Staphylococcus aureus [1] came to 8.8 mg/kg. The MIC was 0.125 µg/mL (≈ 0.338 µM) with Enterococcus, 4 µg/mL (≈ 10.8 µM) in the series with Haemophilus influenzae, 0.5 µg/mL (≈ 1.35 µM) in the series on Staphylococcus aureus [2] and 0.5 µg/mL (≈ 1.35 µM) in the series on Staphylococcus aureus [3]. Moreover, the Vd in series [18] is 0.512 L/kg. Besides, the results for the area under the curve (AUC) in [19] and in [21] were 103000 ng·h/mL and 49800 ng·h/mL, respectively. Moreover, the clearance in series [20] was found to be 1.61 mL/min/kg.

For orientation: ED50 means the dose that gives a 50% effect, or the effect in half of the subjects. For orientation: solubility means the concentration that dissolves in the medium under given conditions. Higher therefore signals much dissolved substance. As usually defined, the half-life is how long it takes for the measured level to halve. Lower therefore signals rapid decline. A word on the Tmax: it is the time from dosing to the highest level. A word on the Cmax: it is the maximum level reached in the sampled fluid or tissue. Usually bioavailability stands for dose-corrected exposure relative to a reference, in per cent. A lower bioavailability goes with poor availability. The AUC is concentration integrated over time. Read a low AUC as less exposure. In general, clearance refers to a measure of how efficiently the substance is removed, as volume per time.
